# Shown are actives, neighbours in structure and some others; about 3.4% of the full set was active somewhere.
# TMEM16A act – TMEM16A chloride channel activators or potentiators, primary screen, cell-based, HTS. Anoctamin-1 (Mus musculus), Q8BHY3. HEK293 TMEM16A/YFP-H148Q/I152L, iodide quench fluorescence; stronger effect = lower value. B-score at 10 µM. 0.3% of 340,000 active. AID 623877, 2012;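 active means fluorescence-ratio B-score plate-corrected deviation score at least 3 library SD below zero, with starting fluorescence score within 5 deviations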;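 further: channel opened by trigger with iodide after compound preincubation; score built on the fluorescence ratio of max minus min over baseline; more negative score means more quench and so TMEM16A activation or potentiation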
# TMEM16A inh – TMEM16A chloride channel inhibitors, primary screen, cell-based, HTS; normalized B-score (activity score, 25-100; higher = stronger inhibition) at 10 µM; 1.2% of 310,000 active; AID 588511, 2011; Anoctamin-1 (Mus musculus), Q8BHY3; HEK293 TMEM16A/YFP iodide influx fluorescence, ionomycin;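 active means ratio plate-corrected score three or more library SD toward inhibition, starting fluorescence score within five deviations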;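 further: score derived from kinetic fluorescence span divided by baseline fluorescence per well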
# VIM-2 inhibitor – VIM-2 metallo-beta-lactamase inhibitors, primary screen, biochemical, epi-absorbance readout, Pseudomonas aeruginosa enzyme; purified VIM-2, nitrocefin hydrolysis, epi-absorbance fluorescence; inhibition, % at 5.6 µM; 0.89% of 290,000 active; AID 1527, 2009;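 active means inhibition above the mean of all tested compounds plus 3 SD, cutoff set per screening run, cut at about 7.5% in these data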;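 further: red hydrolysis product quenches plate fluorescence so inhibitors raise well fluorescence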
# CHT inh – inhibitors of human choline transporter CHT; AID 488975, 2010; 0.86% of 310,000 active; B-score at 10 µM; CHT-expressing cells, membrane potential dye, choline response; stronger effect = lower value;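 active means B-score over 3 SD under the library average, and starting fluorescence ratio not unusually high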;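 further: choline stimulus applied at its EC90 after an EC20 pre-addition; B-score computed on integrated fluorescence ratio after choline addition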
# Target sequence (Q9GZV3 whole entry, looked up): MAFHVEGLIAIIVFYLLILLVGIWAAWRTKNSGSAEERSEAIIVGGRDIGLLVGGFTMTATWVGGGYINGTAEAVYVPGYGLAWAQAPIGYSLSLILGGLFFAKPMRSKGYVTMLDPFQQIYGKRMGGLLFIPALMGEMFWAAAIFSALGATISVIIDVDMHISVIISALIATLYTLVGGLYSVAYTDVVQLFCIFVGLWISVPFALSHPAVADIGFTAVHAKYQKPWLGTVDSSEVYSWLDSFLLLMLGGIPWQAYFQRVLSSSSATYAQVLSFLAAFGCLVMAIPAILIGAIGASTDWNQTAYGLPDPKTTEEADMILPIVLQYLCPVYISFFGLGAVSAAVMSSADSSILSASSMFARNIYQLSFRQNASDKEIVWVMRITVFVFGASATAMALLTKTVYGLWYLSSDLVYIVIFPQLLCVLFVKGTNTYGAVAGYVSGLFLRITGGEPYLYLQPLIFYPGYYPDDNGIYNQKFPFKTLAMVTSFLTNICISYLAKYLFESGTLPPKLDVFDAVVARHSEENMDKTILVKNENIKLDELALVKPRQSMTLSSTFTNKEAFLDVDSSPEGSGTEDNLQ
# CHT allo act – CHT positive allosteric modulators, primary screen, cell-based, membrane potential dye, choline EC20. 0.49% of 310,000 active. High affinity choline transporter 1 (Homo sapiens), Q9GZV3. B-score at 10 µM. CHT-expressing cells; stronger effect = higher value; LV-AA mutant CHT in HEK293 cells;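 active means initial fluorescence not abnormally high and integrated response B-score, plate-corrected, over 3 SD above library mean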
# IMP-1 inhibitor – IMP-1 metallo-beta-lactamase inhibitors, primary screen, biochemical, epi-absorbance readout, Pseudomonas aeruginosa enzyme. 0.45% of 290,000 active. AID 1556, 2009. metallo-beta-lactamase IMP-1 (Pseudomonas aeruginosa). inhibition, % at 5.6 µM. purified IMP-1, nitrocefin hydrolysis, epi-absorbance fluorescence;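 active means inhibition above the mean plus 3 SD of all compounds in the same screening run, cut at about 4.5% in these data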
#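 assay system = purified recombinant IMP-1 metallo-beta-lactamase enzyme | schedule = 15 min preincubation plus 25 min reaction at 25 °C | signal = Epi-absorbance fluorescence, 480 nm excitation, 530 nm emission | read-out basis = percent inhibition from optical density relative to buffer-blank wells | controls = IMP-1 with DMSO as 0%, enzyme-free DMSO as 100%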
# CHT act confirm – CHT activators, confirmation, cell-based, membrane potential dye, duplicate; 91% of 2,500 active; activation, % at 10 µM; shares compounds with CHT allo act; AID 504833, 2011; CHT-expressing cells, membrane potential dye fluorescence (FDSS); % of choline EC20–EC90 response window; HEK293 expressing CHT LV-AA mutant; choline added at its EC20;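 active means primary screen active, with duplicate mean activation above negative control mean plus 3 SD, cut at about 11% in these data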
# HEK293 MP dye – membrane potential response in parental HEK293 cells, counter-screen for CHT activator project, cell-based, membrane potential dye | shares compounds with CHT allo act | membrane potential dye fluorescence (FDSS); measured after EC20 choline addition | ratio readout change at 10 µM, hits read low | 62% of 2,500 active;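 active means duplicate-averaged ratio beyond 3 SD from buffer wells, up or down, though filed actives are nearly all decreases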
# Numbers stand for hits; 0 = inactive; - = no result given.
SMILES,TMEM16A act,TMEM16A inh,VIM-2 inhibitor,CHT inh,CHT allo act,IMP-1 inhibitor,CHT act confirm,HEK293 MP dye
CCN(CC)c1nc2c(c(=O)n(C)c(=O)n2C)n1CCCc1ccccc1,0,0,0,0,0,0,-,-
CCN(CC)c1cc(C)c2cc(NC(=O)CNC(C)=O)ccc2n1,0,0,0,0,6.5,0,55.9,-31.2
COC(=O)CSc1cc(C)nc2ccc(OC)cc12,0,0,0,0,0,0,44,-50
Cc1c(C)c2ccc(OC(C)C(=O)NCc3ccccn3)cc2oc1=O (configuration not stated),0,0,0,0,0,0,-,-
CCc1oc(C(=O)O)cc1CN(CC)CC,0,0,0,0,0,0,-,-
CCCCN(C(=O)c1cc(CC)c(C)s1)c1c(N)n(CCC)c(=O)[nH]c1=O,0,0,-,0,0,-,-,-
Cc1ccc(-c2c[n+](Cc3ccc(Cl)c(Cl)c3)c3n2CCC3)cc1,0,0,0,0,7,0,52,-30
Cc1cc(OC(C)C(=O)NCCCN2CCOCC2)c2c(C)cc(=O)oc2c1 (configuration not stated),0,0,0,0,0,0,50.4,-41.2
CCOc1ccc(-c2c[n+]3c(n2-c2ccccc2)CCCCC3)cc1,0,0,0,0,7.2,0,15,0
CC(NS(=O)(=O)c1c(N)n(C)c(=O)n(C)c1=O)c1ccccc1 (configuration not stated),0,0,0,0,0,0,-,-
CC(C)c1cc(NCCCN2CCOCC2)n2c(nc3ccccc32)c1C#N,0,0,0,0,0,0,-,-
Cc1cccc2nc(-c3cccnc3)c(NCCC(C)C)n12,0,0,0,0,0,0,41,0
Cc1ccc(N/C(N)=N/c2nc(CSc3nnc(N)s3)cc(=O)[nH]2)cc1,0,0,0,0,0,0,0,0
C/C(=N/OCC(=O)Nc1ccc(C)cc1C)c1cccs1,0,0,0,0,0,0,-,-
Cc1cnc(NCCc2ccccc2)s1,0,0,0,0,0,0,-,-
c1cc(-c2sc(-c3ccncc3)c(-c3ccncc3)c2-c2ccncc2)ccn1,0,0,0,0,0,0,59,-47
COc1ccc(CNC(=S)Nc2ccc3nc(N4CCOCC4)cc(C)c3c2)cc1,0,0,0,0,0,0,-,-
COc1cc2c(cc1OC)C(c1cccc([N+](=O)[O-])c1)N(C(=O)c1ccc(F)cc1)CC2 (configuration not stated),0,0,0,0,7.1,0,46,0
CCCCCCn1c(CN2CCN(C)CC2)nc2c1c(=O)n(C)c(=O)n2C,0,0,0,0,9.5,0,61,-46
CCOC(=O)C(C)Sc1cc(CS(=O)(=O)c2ccccc2)nc(-c2ccccc2)n1 (configuration not stated),0,0,0,0,7.7,0,0,0
CCC(=O)N1CCN(c2ccnc3cc(Cl)ccc23)CC1,0,0,0,0,7.6,0,68,-63
CC(CCc1ccccc1)NCC(O)COc1ccccc1 (configuration not stated),0,0,0,0,0,0,-,-
CN(C)CC(CCCCC(CN(C)C)C(=O)c1ccccc1)C(=O)c1ccccc1 (configuration not stated),0,0,0,0,8.4,0,29,0
COc1ccc(C(=O)NCCCn2cccn2)cc1OC1CCN(C(C)=O)CC1,0,-,0,-,-,0,-,-
CC1CCN(CCCNC(=O)COc2cc(=O)n(C)c3ccccc23)CC1,0,0,0,0,0,0,43,-33
SMILES,TMEM16A act,TMEM16A inh,VIM-2 inhibitor,CHT inh,CHT allo act,IMP-1 inhibitor,CHT act confirm,HEK293 MP dye
Oc1ccc(C=NNC(=S)Nc2cccnc2)nc1,0,-,-,-,-,-,-,-
CN(/N=C/C=C/c1ccccc1)C1=NS(=O)(=O)c2ccccc21,0,0,0,0,0,0,-,-
COc1cc2c(cc1OC)C(SC)=NC(C)(C)C2,0,0,0,0,0,0,53.2,-43.5
Cc1ccc(NC(=O)c2cccc(S(=O)(=O)N3CCN(c4ccccc4)CC3)c2)nc1,0,0,-,0,0,-,-,-
CC1CCCC(NC(=O)COC(=O)c2n[nH]c3ccccc23)C1C (configuration not stated),0,-,-,-,-,-,-,-
C/C(=N\NC(=O)c1ccc(-c2ccccc2)cc1)C1C(=O)c2ccccc2C1=O,0,0,0,0,0,0,-,-
Cc1cccc(NC(=S)N=Nc2c(O)[nH]c3ccccc23)c1,0,0,0,0,9.5,0,0,0
CCN1C(=O)[C@H]2[C@@H](c3ccc(OC)cc3)N3C(=O)CN(CCOC)C(=O)[C@@]3(Cc3ccccc3)[C@H]2C1=O,0,0,0,0,0,0,-,-
COc1ccc(-c2cn3ccccc3n2)cc1OC,0,0,0,0,0,0,21.1,-37.7
CCC(C)Sc1cc(-c2nc3ccc(C)cn3c2NCc2ccccc2)ccc1OC (configuration not stated),0,0,-,0,7.7,-,22,-25
COc1ccccc1CN1CCC(CNS(=O)(=O)c2cc(-c3onc(C)c3C)ccc2OC)CC1,0,0,0,0,0,0,39,-48
Cc1ccc(NC(=O)C2CCN(C(=O)c3ccco3)CC2)cc1C,0,0,0,0,0,0,-,-
CCn1c(=O)ccc2cc([N+](=O)[O-])ccc21,0,0,0,0,0,0,-,-
CCCCNC(=O)O/N=C(\N)CS(=O)(=O)C(C)(C)C,0,0,0,0,0,0,-,-
CC(C)c1ccc(NC(=S)Nc2ccc(OC(F)(F)F)cc2)cc1,0,0,0,0,0,0,-,-
O=S(=O)(c1ccc(C2=CSC3=NCCN23)cc1)N1CCOCC1,0,0,0,0,6.3,0,36,-40
COc1ccc(C2=NCCc3cc(OC)c(OC)cc32)cc1,0,0,0,0,7.49,0,26.9,-92.4
Cc1nc(N2CCN(C(=O)c3ccco3)CC2)c2oc3ccccc3c2n1,0,0,-,0,0,-,-,-

# Compound activity as filed in PubChem BioAssay.
